This note sets out measurements from ChEMBL document CHEMBL1138004, “Small molecule antagonists of the CCR2b receptor. Part 2: Discovery process and initial structure-activity relationships of diamine derivatives” (Bioorg Med Chem Lett, 2004).

Structures are written as SMILES.

The target of one experiment is T1, C-C chemokine receptor type 2 (Homo sapiens, UniProt P41597). In words: Concentration required to inhibit [125I]MCP-1 binding to Chemokine receptor 2B.
Conditions: not given; call rule not given here
The procedure, abridged: (§1)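 Radioligand binding with THP-1 cells as the receptor source and human 125I-MCP-1 as the tracer. Inhibition of tracer binding by test compounds was measured.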
Target sequence in this assay (P41597 whole entry): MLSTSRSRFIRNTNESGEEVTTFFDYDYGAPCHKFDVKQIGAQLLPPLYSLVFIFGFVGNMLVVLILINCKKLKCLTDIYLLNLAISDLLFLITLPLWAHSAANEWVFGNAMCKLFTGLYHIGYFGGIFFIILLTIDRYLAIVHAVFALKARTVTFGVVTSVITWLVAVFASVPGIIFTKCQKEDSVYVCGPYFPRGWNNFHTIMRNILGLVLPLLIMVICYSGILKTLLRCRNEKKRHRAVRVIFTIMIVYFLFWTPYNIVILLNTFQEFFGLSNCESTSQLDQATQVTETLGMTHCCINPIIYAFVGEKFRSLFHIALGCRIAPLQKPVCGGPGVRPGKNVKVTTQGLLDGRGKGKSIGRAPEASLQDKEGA
For orientation: IC50 means the point on the concentration scale where inhibition reaches its midpoint. Low values mean inhibition by little substance, high ones a need for much substance. `O=C(CCNC(=O)c1ccccc1)NC1CCN(Cc2ccc(Cl)cc2)C1` (stereo not given) returned an IC50 of 22 µM.
On the same count and under the same terms, in the case of `Cc1csc(C(=O)NNC(=O)CN2CCC(NCc3ccc(Cl)cc3)C2)c1` (stereo not given) it was 7.8 µM; in that of `O=C(CCNC(=O)c1ccccc1)NCC1CCN(Cc2ccc(Cl)cc2)CC1`, 64 µM.
The compound `O=C(CCCC(=O)c1ccccc1)NCC1CCN(Cc2ccc(Cl)cc2)CC1` came in with a 50% inhibitory concentration (IC50) of 50 µM.
In turn, `O=C(CCCC(=O)c1ccccc1)NCC1CCCN1Cc1ccc(Cl)cc1` (stereo not given) had an IC50 of 19 µM.
`O=C(CCCC(=O)c1ccccc1)NC1CCN(Cc2ccc(Cl)cc2)C1` (stereo not given) yielded an IC50 of 11 µM.
On the same count and under the same terms, to `O=C(CNC(=O)c1cccc(C(F)(F)F)c1)NC[C@@H]1CCCN1Cc1ccc(Cl)cc1` belongs 3.1 µM; to `Cc1cccc(C(=O)NCC(=O)NC2CCN(Cc3ccc(Cl)cc3)C2)c1` (stereo not given), 6.9 µM; to `Cc1cccc(C(=O)NCC(=O)NC2CCCN(Cc3ccc(Cl)cc3)C2)c1` (stereo not given), 17 µM.
Same read-out and setting: in the case of `O=C(CNC(=O)c1cccc(C(F)(F)F)c1)NCC1CCCN1Cc1ccc(Cl)cc1` (stereo not given) it was 2.3 µM.
Still for that read-out and setting: to `O=C(CNC(=O)c1cccc(C(F)(F)F)c1)NC1CCCN(Cc2ccc(Cl)cc2)C1` (stereo not given) belongs 0.66 µM; to `Cc1csc(C(=O)NNC(=O)CNC2CCN(Cc3ccc(Cl)cc3)C2)c1` (stereo not given), 41 µM; to `O=C(CNC(=O)c1cccc(C(F)(F)F)c1)N[C@H]1CCN(Cc2ccc(Cl)cc2)C1`, 1.2 µM.
In turn, `Cc1csc(C(=O)NNC(=O)CN2CCC(NCCC(c3ccccc3)c3ccccc3)C2)c1` (stereo not given) displayed an IC50 of 17 µM.
Still for that read-out and setting: in the case of `O=C(CCNC(=O)c1ccccc1)NCC1CCCN1Cc1ccc(Cl)cc1` (stereo not given) it was 40 µM; in that of `O=C(CNC(=O)c1cccc(C(F)(F)F)c1)NCC1CCN(Cc2ccc(Cl)cc2)CC1`, 0.7 µM.
Still for that read-out and setting: to `Cc1csc(C(=O)NNC(=O)CN2CCCC2CNCCC(c2ccccc2)c2ccccc2)c1` (stereo not given) belongs 26 µM; to `Cc1cccc(C(=O)NCC(=O)NCC2CCN(Cc3ccc(Cl)cc3)CC2)c1`, 5.5 µM.
Same read-out and setting: in the case of `O=C(CCNC(=O)c1ccccc1)NC1CCCN(Cc2ccc(Cl)cc2)C1` (stereo not given) it was 74 µM; in that of `O=C(CCCC(=O)c1ccccc1)NC1CCCN(Cc2ccc(Cl)cc2)C1` (stereo not given), 87 µM.
For `Cc1cccc(C(=O)NCC(=O)NCC2CCCN2Cc2ccc(Cl)cc2)c1` (stereo not given), the IC50 came to 14 µM.
The same measure, in the same setting: to `O=C(CNC(=O)c1ccccc1)NCC1CCCN1Cc1ccc(Cl)cc1` (stereo not given) belongs 66 µM; to `Cc1csc(C(=O)NNC(=O)CNC2CCN(CCC(c3ccccc3)c3ccccc3)C2)c1` (stereo not given), 33 µM; to `O=C(CNC(=O)c1cccc(C(F)(F)F)c1)N[C@@H]1CCN(Cc2ccc(Cl)cc2)C1`, 0.18 µM.
For `O=C(CNC(=O)c1ccccc1)NC1CCN(Cc2ccc(Cl)cc2)C1` (stereo not given), the IC50 was 42 µM.
On the same count and under the same terms, in the case of `O=C(CNC(=O)c1cccc(C(F)(F)F)c1)NC1CCN(Cc2ccc(Cl)cc2)C1` (stereo not given) it was 0.37 µM; in that of `O=C(CNC(=O)c1cccc(C(F)(F)F)c1)NC[C@H]1CCCN1Cc1ccc(Cl)cc1`, 0.57 µM.
Consider `O=C(CNC(=O)c1ccccc1)NCC1CCN(Cc2ccc(Cl)cc2)CC1`, for which the IC50 was determined as 11 µM. Against the preceding compound, the IC50 is about 19-fold higher.

A further experiment concerns the target T1, C-C chemokine receptor type 2. In words: Inhibition of [125I]MCP-1 binding to Chemokine receptor 2B; not active.
Conditions: not given
The procedure, abridged: as §1
Target sequence in this assay (P41597 whole entry): as above
Regarding `O=C(CNC(=O)c1ccccc1)NC1CCCN(Cc2ccc(Cl)cc2)C1` (stereo not given), the IC50 entry was “Not Active”.

The next experiment has the same target. The settings on record: 10 uM.
Target sequence in this assay (P41597 whole entry, looked up): as the sequence (P41597 whole entry) above
Broadly, the inhibition is the change of the read-out against control, counted positive when it falls. The low end stands for a weak effect, the high end for a strong effect. The compound `O=C(CNC(=O)c1cccc(C(F)(F)F)c1)N[C@@H]1CCN(Cc2ccc(Cl)cc2)C1` returned an inhibition of 49%.
